Results: ChEMBL document CHEMBL4270599, “Synthesis of a 3'-C-ethynyl-β-d-ribofuranose purine nucleoside library: Discovery of C7-deazapurine analogs as potent antiproliferative nucleosides” (Eur J Med Chem, 2018)

Experiments:
K562 [1] = test: Growth inhibition of human K562 cells assessed as cell growth at 10^-4 M incubated for 48 hrs by sulforhodamine B assay relative to control; type: functional; conditions: K562, 48 h, read-out: Activity
HCT-15 = test: Growth inhibition of human HCT15 cells assessed as cell growth at 10^-7 M incubated for 48 hrs by sulforhodamine B assay relative to control; type: functional; conditions: HCT-15, 48 h, read-out: Activity
CCRF-CEM = test: Growth inhibition of human CCRF-CEM cells assessed as cell growth at 10^-4 M incubated for 48 hrs by sulforhodamine B assay relative to control; type: functional; conditions: read-out: Activity
OVCAR-5 = test: Growth inhibition of human OVCAR5 cells assessed as cell growth at 10^-5 M incubated for 48 hrs by sulforhodamine B assay relative to control; type: functional; conditions: OVCAR-5, 48 h, read-out: Activity
ACHN = test: Growth inhibition of human ACHN cells assessed as cell growth at 10^-7 M incubated for 48 hrs by sulforhodamine B assay relative to control; type: functional; conditions: read-out: Activity
K562 [2] = test: Growth inhibition of human K562 cells assessed as cell growth at 10^-6 M incubated for 48 hrs by sulforhodamine B assay relative to control; type: functional; conditions: K562, 48 h, read-out: Activity
SK-MEL-5 = test: Growth inhibition of human SK-MEL-5 cells assessed as cell growth at 10^-6 M incubated for 48 hrs by sulforhodamine B assay relative to control; type: functional; conditions: SK-MEL-5, 48 h, read-out: Activity
SNB-19 = test: Growth inhibition of human SNB19 cells assessed as cell growth at 10^-8 M incubated for 48 hrs by sulforhodamine B assay relative to control; type: functional; conditions: SNB-19, 48 h, read-out: Activity
M14 [3] = test: Cytotoxicity against human M14 cells after 48 hrs by SRB assay; type: functional; conditions: M14, 48 h
SR = test: Growth inhibition of human SR cells assessed as cell growth at 10^-7 M incubated for 48 hrs by sulforhodamine B assay relative to control; type: functional; conditions: read-out: Activity
MCF7 = test: Growth inhibition of human MCF7 cells assessed as cell growth at 10^-5 M incubated for 48 hrs by sulforhodamine B assay relative to control; type: functional; conditions: MCF7, 48 h, read-out: Activity
SF-295 = test: Growth inhibition of human SF295 cells assessed as cell growth at 10^-6 M incubated for 48 hrs by sulforhodamine B assay relative to control; type: functional; conditions: SF-295, 48 h, read-out: Activity
HCT-116 [4] = test: Growth inhibition of human HCT116 cells assessed as cell growth at 10^-6 M incubated for 48 hrs by sulforhodamine B assay relative to control; type: functional; conditions: HCT-116, 48 h, read-out: Activity
UACC-257 [5] = test: Growth inhibition of human UACC257 cells assessed as cell growth at 10^-5 M incubated for 48 hrs by sulforhodamine B assay relative to control; type: functional; conditions: UACC-257, 48 h, read-out: Activity
Malme-3M = test: Cytotoxicity against human MALME-3M cells after 48 hrs by SRB assay; type: functional
HCT-116 [6] = test: Growth inhibition of human HCT116 cells assessed as cell growth at 10^-8 M incubated for 48 hrs by sulforhodamine B assay relative to control; type: functional; conditions: HCT-116, 48 h, read-out: Activity
HMEC-1 = test: Antiproliferative activity against HMEC1 cells after 4 days by Coulter counter method; type: cell-based; conditions: Homo sapiens, HMEC-1, 96 h
Summary of the method: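 Primary HUVEC, primary HMVEC-d and the HMEC-1 line seeded at 20,000 cells/well in gelatin-coated plates in EC growth medium (EGM2). After overnight incubation, 5-fold compound dilutions added. Cells proliferated four days with compound, then trypsinized and counted by Coulter counter to derive IC₅₀.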

M14 [7] = test: Growth inhibition of human M14 cells assessed as cell growth at 10^-7 M incubated for 48 hrs by sulforhodamine B assay relative to control; type: functional; conditions: M14, 48 h, read-out: Activity
A498 [8] = test: Growth inhibition of human A498 cells assessed as cell growth at 10^-6 M incubated for 48 hrs by sulforhodamine B assay relative to control; type: functional; conditions: A498, 48 h, read-out: Activity
EKVX = test: Growth inhibition of human EKVX cells assessed as cell growth at 10^-8 M incubated for 48 hrs by sulforhodamine B assay relative to control; type: functional; conditions: read-out: Activity
HL-60(TB) = test: Growth inhibition of human HL-60(TB) cells assessed as cell growth at 10^-5 M incubated for 48 hrs by sulforhodamine B assay relative to control; type: functional; conditions: HL-60, 48 h, read-out: Activity
SNB-75 = test: Growth inhibition of human SNB75 cells assessed as cell growth at 10^-7 M incubated for 48 hrs by sulforhodamine B assay relative to control; type: functional; conditions: SNB-75, 48 h, read-out: Activity
L1210 = test: Antiproliferative activity against mouse L1210 cells after 48 hrs by Coulter counter method; type: functional, cell-based; conditions: L1210, 48 h
Summary of the method: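 Cell count assay in 96-well microtiter plates; (5–7.5) × 10⁴ tumor cells per well plus test compound. Cells proliferated at 37 °C in humidified CO₂-controlled atmosphere, 48 h for murine leukemia L1210, 72 h for human lymphocytic CEM and cervix carcinoma HeLa. Counted by Coulter counter; IC₅₀ is the concentration that inhibits proliferation by 50%.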

A498 [9] = test: Cytotoxicity against human A498 cells after 48 hrs by SRB assay; type: functional; conditions: A498, 48 h
SK-MEL-2 = test: Cytotoxicity against human SK-MEL-2 cells after 48 hrs by SRB assay; type: functional; conditions: SK-MEL-2, 48 h
RXF 393 = test: Growth inhibition of human RXF393 cells assessed as cell growth at 10^-8 M incubated for 48 hrs by sulforhodamine B assay relative to control; type: functional; conditions: RXF 393, 48 h, read-out: Activity
PC-3 = test: Growth inhibition of human PC3 cells assessed as cell growth at 10^-8 M incubated for 48 hrs by sulforhodamine B assay relative to control; type: functional; conditions: PC-3, 48 h, read-out: Activity
SK-OV-3 = test: Growth inhibition of human SKOV3 cells assessed as cell growth at 10^-8 M incubated for 48 hrs by sulforhodamine B assay relative to control; type: functional; conditions: SK-OV-3, 48 h, read-out: Activity
COLO 205 = test: Cytotoxicity against human COLO205 cells after 48 hrs by SRB assay; type: functional; conditions: COLO 205, 48 h
UACC-257 [10] = test: Growth inhibition of human UACC257 cells assessed as cell growth at 10^-6 M incubated for 48 hrs by sulforhodamine B assay relative to control; type: functional; conditions: UACC-257, 48 h, read-out: Activity
[11] = read-out: LC50 (the source's name)
[12] = read-out: pLC50 (the source's name) (converted)

**Q.** How did the growth at 100 µM (K562 [1]) turn out when `C#C[C@@]1(O)[C@@H](CO)O[C@@H](n2cc(F)c3c(N)ncnc32)[C@@H]1O` was run?
**A.** Its growth at 100 µM is 6%.

**Q.** And the growth at 0.1 µM (HCT-15)?
**A.** Its growth at 0.1 µM is 79%.

**Q.** What about the growth at 100 µM (CCRF-CEM) of the same compound?
**A.** The growth at 100 µM was 1%.

**Q.** And the growth at 10 µM (OVCAR-5)?
**A.** Its growth at 10 µM is 5%.

**Q.** What about the growth at 0.1 µM (ACHN) of the same compound?
**A.** Its growth at 0.1 µM is 75%.

**Q.** What about the growth at 1 µM (K562 [2]) of the same compound?
**A.** Its growth at 1 µM is 16%.

**Q.** What about the growth at 1 µM (SK-MEL-5) of the same compound?
**A.** Its growth at 1 µM is 13%.

**Q.** And the growth at 0.01 µM (SNB-19)?
**A.** Its growth at 0.01 µM is 93%.

**Q.** What about the CC50 (M14 [3]; [11]) of the same compound?
**A.** Its CC50 is greater than 100000 nM.

**Q.** And the TGI (M14 [3]; read-out: TGI)?
**A.** The TGI was 2390 nM.

**Q.** What about the GI50 (M14 [3]; read-out: pGI50 (converted)) of the same compound?
**A.** Its GI50 is 479 nM.

**Q.** What about the TGI (M14 [3]; read-out: pTGI (converted)) of the same compound?
**A.** Its TGI is 2400 nM.

**Q.** And the growth at 0.1 µM (SR)?
**A.** Its growth at 0.1 µM is 65%.

**Q.** And the growth at 10 µM (MCF7)?
**A.** The growth at 10 µM was 1%.

**Q.** And the growth at 1 µM (SF-295)?
**A.** The growth at 1 µM was 40%.

**Q.** And the growth at 1 µM (HCT-116 [4])?
**A.** The growth at 1 µM was 4%.

**Q.** What about the growth at 10 µM (UACC-257 [5]) of the same compound?
**A.** The growth at 10 µM was -17%.

**Q.** What about the TGI (Malme-3M; read-out: TGI) of the same compound?
**A.** Its TGI is 1810 nM.

**Q.** And the GI50 (Malme-3M; read-out: pGI50 (converted))?
**A.** Its GI50 is 363 nM.

**Q.** And the CC50 (Malme-3M; [12])?
**A.** The CC50 was greater than 100000 nM.

**Q.** And the TGI (Malme-3M; read-out: pTGI (converted))?
**A.** The TGI was 1820 nM.

**Q.** What about the growth at 0.01 µM (HCT-116 [6]) of the same compound?
**A.** Its growth at 0.01 µM is 98%.

**Q.** And the IC50 (HMEC-1)?
**A.** Its IC50 is 61 nM.

**Q.** And the growth at 0.1 µM (M14 [7])?
**A.** The growth at 0.1 µM was 95%.

**Q.** And the growth at 1 µM (A498 [8])?
**A.** The growth at 1 µM was 43%.

**Q.** What about the growth at 0.01 µM (EKVX) of the same compound?
**A.** Its growth at 0.01 µM is 94%.

**Q.** And the growth at 10 µM (HL-60(TB))?
**A.** The growth at 10 µM was -17%.

**Q.** What about the growth at 0.1 µM (SNB-75) of the same compound?
**A.** Its growth at 0.1 µM is 107%.

**Q.** What about the IC50 (L1210) of the same compound?
**A.** Its IC50 is 35 nM.

**Q.** And the TGI (A498 [9]; read-out: TGI)?
**A.** Its TGI is 2270 nM.

**Q.** What about the GI50 (A498 [9]; read-out: pGI50 (converted)) of the same compound?
**A.** Its GI50 is 724 nM.

**Q.** And the CC50 (A498 [9]; [12])?
**A.** Its CC50 is 5890 nM.

**Q.** And the TGI (A498 [9]; read-out: pTGI (converted))?
**A.** Its TGI is 2290 nM.

**Q.** What about the CC50 (SK-MEL-2; [11]) of the same compound?
**A.** Its CC50 is greater than 100000 nM.

**Q.** What about the TGI (SK-MEL-2; read-out: TGI) of the same compound?
**A.** Its TGI is 2870 nM.

**Q.** And the GI50 (SK-MEL-2; read-out: pGI50 (converted))?
**A.** The GI50 was 447 nM.

**Q.** And the TGI (SK-MEL-2; read-out: pTGI (converted))?
**A.** The TGI was 2880 nM.

**Q.** And the growth at 0.01 µM (RXF 393)?
**A.** Its growth at 0.01 µM is 94%.

**Q.** And the growth at 0.01 µM (PC-3)?
**A.** Its growth at 0.01 µM is 92%.

**Q.** And the growth at 0.01 µM (SK-OV-3)?
**A.** The growth at 0.01 µM was 96%.

**Q.** What about the GI50 (COLO 205; read-out: GI50) of the same compound?
**A.** Its GI50 is 263 nM.

**Q.** And the TGI (COLO 205; read-out: TGI)?
**A.** Its TGI is 1300 nM.

**Q.** What about the GI50 (COLO 205; read-out: pGI50 (converted)) of the same compound?
**A.** The GI50 was 263 nM.

**Q.** What about the CC50 (COLO 205; [12]) of the same compound?
**A.** The CC50 was 9330 nM.

**Q.** And the TGI (COLO 205; read-out: pTGI (converted))?
**A.** The TGI was 1290 nM.

**Q.** What about the growth at 1 µM (UACC-257 [10]) of the same compound?
**A.** Its growth at 1 µM is 34%.
